Reference: ChEMBL document CHEMBL4316592, “Synthesis of new derivatives of boehmeriasin A and their biological evaluation in liver cancer” (Eur J Med Chem, 2019)
Active and inactive are the calls of the source. The rule behind the calls is not given here.

Tests used:
[1] = test system: SNU-475; assay: Cytotoxicity against human SNU475 cells after 72 hrs by SRB assay; format: functional, cell-based
Method in brief: (§1)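 SRB assay. Cells plated per well (HCT116 3000; Huh7, Hep3B, HepG2, MCF-7 2000; Mahlavu, FOCUS, SNU475 1000) and grown 24 h. Compounds came from 20 mM DMSO stocks and were tested in triplicate, 40 to 2,5 (or 2,5 to 0,03) per printed range, for 72 h. Cells fixed in 10% TCA, stained with 0.4% SRB, dye dissolved in 10 mM Tris, A515 read. IC50 derived after DMSO normalization.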

[2] = Cytotoxicity against human FOCUS cells after 72 hrs by SRB assay; format: functional, cell-based; method in brief: as §1
[3] = test system: HCT-116; assay: Cytotoxicity against human HCT116 cells after 72 hrs by SRB assay; format: functional, cell-based; method in brief: as §1
[4] = test system: MCF-12A; assay: Cytotoxicity against human MCF12A cells after 72 hrs by SRB assay; format: cell-based
[5] = test system: Mahlavu; assay: Cytotoxicity against human Mahlavu cells after 72 hrs by SRB assay; format: functional, cell-based; method in brief: as §1
[6] = test system: Hep 3B2; assay: Cytotoxicity against human Hep3B cells after 72 hrs by SRB assay; format: functional, cell-based; method in brief: as §1
[7] = test system: MCF7; assay: Cytotoxicity against human MCF7 cells after 72 hrs by SRB assay; format: functional, cell-based; method in brief: as §1
[8] = test system: HepG2; assay: Cytotoxicity against human HepG2 cells after 72 hrs by SRB assay; format: functional, cell-based; details: hepg2; method in brief: as §1
[9] = test system: Huh-7; assay: Cytotoxicity against human HuH7 cells after 72 hrs by SRB assay; format: functional, cell-based; method in brief: as §1
[10] = test system: Mahlavu; assay: Induction of apoptosis in human Mahlavu cells assessed as increase in cytochrome C levels by Hoechst staining-based assay; format: functional, cell-based
Method in brief: (§2)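 Cells were seeded on coverslips and treated after 24 h with compound at a single concentration for 72 h. Camptothecin was the positive control, with DMSO solvent control at matched volume. Cells were fixed in ice-cold methanol for 15 min, then given anti-cytochrome c (1:100 in 0.1% TBS-Tween) for 1 h and FITC secondary (1:200) for 1 h. Nuclei were counterstained and imaged by fluorescence microscopy.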

[11] = test system: Huh-7; assay: Induction of apoptosis in human HuH7 cells assessed as increase in cytochrome C levels by Hoechst staining-based assay; format: functional, cell-based; method in brief: as §2
[12] = test system: Huh-7; assay: Induction of apoptosis in human HuH7 cells assessed as necrotic cells at 1 uM after 48 hrs by Annexin V-FITC/propidium iodide staining-based flow cytometric analysis (reference value: 0.02%); format: functional
[13] = test system: Mahlavu; assay: Induction of apoptosis in human Mahlavu cells assessed as necrotic cells at 1 uM after 48 hrs by Annexin V-FITC/propidium iodide staining-based flow cytometric analysis (reference value: 0.07%); format: functional
[14] = test system: Huh-7; assay: Induction of apoptosis in human HuH7 cells assessed as viable cells at 1 uM after 24 hrs by Annexin V-FITC/propidium iodide staining-based flow cytometric analysis (reference value: 97.30%); format: functional; details: Huh-7, 24 h, read-out: Activity
[15] = test system: Mahlavu; assay: Induction of apoptosis in human Mahlavu cells assessed as necrotic cells at 1 uM after 72 hrs by Annexin V-FITC/propidium iodide staining-based flow cytometric analysis (reference value: 0.22%); format: functional
[16] = test system: Huh-7; assay: Induction of apoptosis in human HuH7 cells assessed as early apoptotic cells at 1 uM after 24 hrs by Annexin V-FITC/propidium iodide staining-based flow cytometric analysis (reference value: 0.17%); format: functional
[17] = test system: Huh-7; assay: Induction of apoptosis in human HuH7 cells assessed as viable cells at 1 uM after 72 hrs by Annexin V-FITC/propidium iodide staining-based flow cytometric analysis (reference value: 97.20%); format: functional; details: Huh-7, 72 h, read-out: Activity
[18] = test system: Huh-7; assay: Induction of apoptosis in human HuH7 cells assessed as necrotic cells at 1 uM after 72 hrs by Annexin V-FITC/propidium iodide staining-based flow cytometric analysis (reference value: 0.43%); format: functional
[19] = test system: Mahlavu; assay: Induction of apoptosis in human Mahlavu cells assessed as early apoptotic cells at 1 uM after 24 hrs by Annexin V-FITC/propidium iodide staining-based flow cytometric analysis (reference value: 0.09%); format: functional
[20] = test system: Mahlavu; assay: Induction of apoptosis in human Mahlavu cells assessed as late apoptotic cells at 1 uM after 24 hrs by Annexin V-FITC/propidium iodide staining-based flow cytometric analysis (reference value: 1.28%); format: functional
[21] = test system: Mahlavu; assay: Induction of apoptosis in human Mahlavu cells assessed as viable cells at 1 uM after 48 hrs by Annexin V-FITC/propidium iodide staining-based flow cytometric analysis (reference value: 98.48%); format: functional; details: read-out: Activity
[22] = test system: Huh-7; assay: Induction of apoptosis in human HuH7 cells assessed as viable cells at 1 uM after 48 hrs by Annexin V-FITC/propidium iodide staining-based flow cytometric analysis (reference value: 97.42%); format: functional; details: Huh-7, 48 h, read-out: Activity
[23] = test system: Huh-7; assay: Induction of apoptosis in human HuH7 cells assessed as late apoptotic cells at 1 uM after 72 hrs by Annexin V-FITC/propidium iodide staining-based flow cytometric analysis (reference value: 2.34%); format: functional
[24] = test system: Huh-7; assay: Induction of apoptosis in human HuH7 cells assessed as early apoptotic cells at 1 uM after 48 hrs by Annexin V-FITC/propidium iodide staining-based flow cytometric analysis (reference value: 0.02%); format: functional
[25] = test system: MCF-10A; assay: Cytotoxicity against human MCF10A cells after 72 hrs by SRB assay; format: cell-based
[26] = test system: Mahlavu; assay: Induction of apoptosis in human Mahlavu cells assessed as apoptotic body formation at 1 uM by Hoechst staining-based assay; format: functional, cell-based
[27] = test system: Huh-7; assay: Induction of apoptosis in human HuH7 cells assessed as late apoptotic cells at 1 uM after 24 hrs by Annexin V-FITC/propidium iodide staining-based flow cytometric analysis (reference value: 2.51%); format: functional
[28] = test system: Huh-7; assay: Induction of apoptosis in human HuH7 cells assessed as late apoptotic cells at 1 uM after 48 hrs by Annexin V-FITC/propidium iodide staining-based flow cytometric analysis (reference value: 2.53%); format: functional
[29] = test system: Huh-7; assay: Induction of apoptosis in human HuH7 cells assessed as early apoptotic cells at 1 uM after 72 hrs by Annexin V-FITC/propidium iodide staining-based flow cytometric analysis (reference value: 0.03%); format: functional
[30] = test system: Mahlavu; assay: Induction of apoptosis in human Mahlavu cells assessed as chromatin condensation at 1 uM by Hoechst staining-based assay; format: functional, cell-based
[31] = test system: Huh-7; assay: Induction of apoptosis in human HuH7 cells assessed as necrotic cells at 1 uM after 24 hrs by Annexin V-FITC/propidium iodide staining-based flow cytometric analysis (reference value: 0.03%); format: functional
[32] = test system: Mahlavu; assay: Induction of apoptosis in human Mahlavu cells assessed as early apoptotic cells at 1 uM after 72 hrs by Annexin V-FITC/propidium iodide staining-based flow cytometric analysis (reference value: 0.24%); format: functional
[33] = test system: Mahlavu; assay: Induction of apoptosis in human Mahlavu cells assessed as late apoptotic cells at 1 uM after 48 hrs by Annexin V-FITC/propidium iodide staining-based flow cytometric analysis (reference value: 1.45%); format: functional
[34] = test system: Mahlavu; assay: Induction of apoptosis in human Mahlavu cells assessed as early apoptotic cells at 1 uM after 48 hrs by Annexin V-FITC/propidium iodide staining-based flow cytometric analysis (reference value: 0%); format: functional
[35] = test system: Mahlavu; assay: Induction of apoptosis in human Mahlavu cells assessed as viable cells at 1 uM after 24 hrs by Annexin V-FITC/propidium iodide staining-based flow cytometric analysis (reference value: 98.51%); format: functional; details: read-out: Activity
[36] = test system: Mahlavu; assay: Induction of apoptosis in human Mahlavu cells assessed as necrotic cells at 1 uM after 24 hrs by Annexin V-FITC/propidium iodide staining-based flow cytometric analysis (reference value: 0.13%); format: functional
[37] = test system: Mahlavu; assay: Induction of apoptosis in human Mahlavu cells assessed as late apoptotic cells at 1 uM after 72 hrs by Annexin V-FITC/propidium iodide staining-based flow cytometric analysis (reference value: 3.48%); format: functional
[38] = test system: Mahlavu; assay: Induction of apoptosis in human Mahlavu cells assessed as viable cells at 1 uM after 72 hrs by Annexin V-FITC/propidium iodide staining-based flow cytometric analysis (reference value: 96.05%); format: functional; details: read-out: Activity
[39] = Homo sapiens, HCT-116, 72 h, read-out: IC50
[40] = Homo sapiens, MCF-12A, 72 h, read-out: IC50
[41] = Homo sapiens, Mahlavu, 72 h, read-out: IC50
[42] = Homo sapiens, MCF7, 72 h, read-out: IC50
[43] = Homo sapiens, Huh-7, 72 h, read-out: IC50

For `COc1ccc2cc(CN3CCCCC3C(=O)[O-])c3cc(OC)c(OC)cc3c2c1.[K+]` (configuration not stated), the IC50 ([1]; snu-475) was “Not Active”, the IC50 [2] was “Not Active” and the IC50 ([3]; hct-116) was “Not Active”. The IC50 ([4]; mcf-12a) was “Non-Toxic”, the IC50 ([5]; mahlavu) was “Not Active” and the IC50 ([6]; hep 3b2) was “Not Active”. The IC50 ([7]; mcf7) was “Not Active”, the IC50 [8] was “Not Active” and the IC50 ([9]; huh-7) was “Not Active”.

With `CC[C@@]1(O)C(=O)OCc2c1cc1n(c2=O)Cc2cc3ccccc3nc2-1` the Activity [10] was “Active” and the Activity [11] was “Active”.

Compound `COc1ccc2c3c(c4cc(OC)c(OC)cc4c2c1)CN1CCCC[C@@H]1[C@H]3O` (racemic) has an Activity [12] of 0.13%, an Activity [13] of 0.32% and a viability at 1 µM [14] of 99.1%. It also gave an Activity [15] of 0.61%, an Activity [16] of 0% and a viability at 1 µM [17] of 95%. The Activity [18] was 0.23%, the Activity [19] was 0.02% and the Activity [20] was 3.47%. The viability at 1 µM [21] was 93.8%, the viability at 1 µM [22] was 96.4% and the Activity [23] was 4.69%. The IC50 [3, 39] was 43 nM, the Activity [24] was 0.07% and the IC50 [25] was 800 nM. The IC50 [4, 40] was greater than 50 nM, the Activity [26] was “Active” and the Activity [27] was 0.81%. For the same compound, the Activity [28] was 3.38%, the Activity [29] was 0.05% and the Activity [30] was “Active”. For the same compound, the IC50 [5, 41] was greater than 0.05 µM, the Activity [31] was 0.07% and the Activity [32] was 0%. For the same compound, the Activity [33] was 5.9%, the Activity [34] was 0% and the IC50 [7, 42] was 16 nM. For the same compound, the viability at 1 µM [35] was 96.2%, the Activity [36] was 0.33% and the Activity [37] was 10.53%. It also gave an IC50 [9, 43] of 0.306 µM and a viability at 1 µM [38] of 88.9%.

Compound `COc1ccc2c3c(c4cc(OC)c(OC)cc4c2c1)CN1CCCC[C@@H]1[C@@H]3O` (racemic) has an Activity [12] of 0.21%, an Activity [13] of 0.54% and a viability at 1 µM [14] of 99.1%. The Activity [15] was 1.59%, the Activity [16] was 0.05% and the viability at 1 µM [17] was 83%. The Activity [18] was 0.16%, the Activity [19] was 0.03% and the Activity [20] was 6.72%. The viability at 1 µM [21] was 70.2%, the viability at 1 µM [22] was 93% and the Activity [23] was 16.83%. For the same compound, the IC50 [3, 39] was 7 nM, the Activity [24] was 0.07% and the IC50 [25] was 140 nM. For the same compound, the IC50 [4, 40] was 100 nM, the Activity [26] was “Active” and the Activity [27] was 0.82%. For the same compound, the Activity [28] was 6.75%, the Activity [29] was 0% and the Activity [30] was “Active”. For the same compound, the IC50 [5, 41] was greater than 0.05 µM, the Activity [31] was 0.02% and the Activity [32] was 0%. The Activity [33] was 29.29%, the Activity [34] was 0% and the IC50 [7, 42] was 21 nM. For the same compound, the viability at 1 µM [35] was 92.7%, the Activity [36] was 0.58% and the Activity [37] was 69.05%. It also gave an IC50 [9, 43] of 0.017 µM and a viability at 1 µM [38] of 29.4%.

With `COc1ccc(/C=C(/C(=O)NCCCn2ccnc2)c2ccc(OC)c(OC)c2)cc1` the IC50 ([5]; mahlavu) was “Not Active” and the IC50 ([9]; huh-7) was “Not Active”.

For `COc1ccc2c3c(c4cc(OC)c(OC)cc4c2c1)CN1CCCCC1C3=O` (configuration not stated), the IC50 ([1]; Homo sapiens, SNU-475, 72 h, read-out: IC50) was 19.1 µM, the IC50 ([2]; Homo sapiens, 72 h, read-out: IC50) was 5 µM and the IC50 [3, 39] was 8100 nM. The IC50 ([4]; mcf-12a) was “Non-Toxic”, the IC50 [5, 41] was 35 µM and the IC50 ([6]; Homo sapiens, Hep3B, 72 h, read-out: IC50) was 45 µM. The IC50 [7, 42] was 7000 nM, the IC50 [8] was “Not Active” and the IC50 [9, 43] was 12 µM.

In the case of `COc1ccc2cc(CNCCCn3ccnc3)c3cc(OC)c(OC)cc3c2c1`, the IC50 ([5]; mahlavu) is reported as “Not Active” and the IC50 ([9]; huh-7) is reported as “Not Active”.

Compound `COc1ccc(/C=C(/CNCCCn2ccnc2)c2ccc(OC)c(OC)c2)cc1` has an IC50 [5, 41] of 13.8 µM and an IC50 [9, 43] of 9.3 µM.

`COc1ccc2cc(C(=O)NCCCn3ccnc3)c3cc(OC)c(OC)cc3c2c1` gave an IC50 [5, 41] of 54 µM and an IC50 [9, 43] of 19.2 µM.
